Experimental data: ChEMBL document CHEMBL1133753, “6-N-Acyltriciribine analogues: structure-activity relationship between acyl carbon chain length and activity against HIV-1” (J Med Chem, 2000)

What was measured:
[1] = system: HFF; assay: Antiviral activity against HCMV was determined by plaque reduction assay using HFF cells; assay type: functional, cell-based; details: Homo sapiens
[2] = Antiviral activity against HSV-1 was determined using BSC-1 cells by an enzyme-linked immunosorbent assay (ELISA); assay type: functional, cell-based; details: Cercopithecidae
[3] = system: CEM-SS; assay: Visual cytotoxicity was scored on CEM-SS cells; assay type: functional, cell-based; details: Homo sapiens
[4] = system: CEM-SS; assay: Intracellular phosphorylation (100 uM) in uninfected CEM-SS cells was studied after 24 hrs of Incubation.; assay type: functional, cell-based; details: Homo sapiens
In short: (§1)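 Uninfected cells grown in suspension with compound at the stated extracellular concentration for 5 or 24 h. Cells pelleted and washed in cold Puck's saline with glucose. Nucleotides extracted with 0.6 N TCA on ice, neutralized with freon/0.5 M triethylamine, then separated by reverse-phase C18 HPLC (formic acid pH 2.5 to 50% methanol gradient), UV 254/290 nm; peaks identified by electrospray MS in a separate run. TCN-P quantified against standards and converted to μM using 1.9 pL/cell.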

[5] = (§2) Cytotoxicity measured as Inhibition of KB cell growth was assessed.; assay type: functional, cell-based; details: Homo sapiens
[6] = system: HFF; assay: Visual cytotoxicity was scored on uninfected HFF cells; assay type: functional, cell-based; details: Homo sapiens
[7] = system: CEM-SS; assay: Intracellular phosphorylation (10 uM) in uninfected CEM-SS cells was studied; assay type: functional, cell-based; details: Homo sapiens; in short: as §1
[8] = Antiviral activity was evaluated by RT (reverse transcriptase) activity in cells acutely infected with HIV-1
[9] = as §2; assay type: cell-based; details: Homo sapiens
In short: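 KB cells plated at 5000/well and incubated overnight at 37 °C. Compound added in triplicate at eight concentrations, then 48 h at 37 °C in CO₂ (two population doublings). Cells fixed with 95% ethanol, stained with 0.1% crystal violet, dye eluted with acidified ethanol and read at 570 nm. IC50 taken from linear regression of % inhibition vs log concentration.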

[10] = system: CEM-SS; assay: Intracellular phosphorylation (10 uM) in uninfected CEM-SS cells was studied after 24 hrs of Incubation.; assay type: functional, cell-based; details: Homo sapiens; in short: as §1
[11] = species on record: Homo sapiens; assay: Intracellular phosphorylation (100 uM) in uninfected AA2 cells was studied, after 5 hrs of Incubation.; assay type: functional, cell-based; in short: as §1
[12] = system: CEM-SS; assay: Intracellular phosphorylation (100 uM) studied, after 5 hrs of Incubation.; assay type: functional, cell-based; details: Homo sapiens; in short: as §1

Row | SMILES | IC50 [1] [µM] | IC50 [2] [µM] | IC50 [3] [µM] | Concentration [4] [µM] | IC50 [5] [µM] | IC50 [6] [µM] | Concentration [7] [µM] | IC50 [8] [nM] | IC50 [9] [µM] | Concentration [10] [µM] | Concentration [11] [µM] | Concentration [12] [µM]
1 | CCCCC(=O)NC1=NN(C)c2ncnc3c2c1cn3C1O[C@H](CO)[C@@H](O)[C@H]1O (some centres undefined) | 0.45 | > 100 | 32 | 710 | 30 | > 100 | – | – | – | – | – | –
2 | CCCCCCCCC(=O)NC1=NN(C)c2ncnc3c2c1cn3C1O[C@H](CO)[C@@H](O)[C@H]1O (some centres undefined) | 12 | > 100 | 32 | – | 65 | 21 | 243 | – | – | – | – | –
3 | CCCCCC(=O)NC1=NN(C)c2ncnc3c2c1cn3C1O[C@H](CO)[C@@H](O)[C@H]1O (some centres undefined) | 8.8 | > 100 | 45 | – | 40 | 100 | – | – | – | – | – | –
4 | CN1N=C(NC(=O)C(C)(C)C)c2cn(C3O[C@H](CO)[C@@H](O)[C@H]3O)c3ncnc1c23 (some centres undefined) | > 100 | > 100 | > 100 | – | > 100 | > 100 | – | – | – | – | – | –
5 | CC(=O)NC1=NN(C)c2ncnc3c2c1cn3C1O[C@H](CO)[C@@H](O)[C@H]1O (some centres undefined) | > 100 | > 100 | > 100 | – | > 100 | > 100 | – | – | – | – | – | –
6 | CCCCCCCCCCCC(=O)NC1=NN(C)c2ncnc3c2c1cn3C1O[C@H](CO)[C@@H](O)[C@H]1O (some centres undefined) | 12 | 45 | 32 | – | 75 | 21 | – | – | – | – | – | –
7 | CCCCCCCCCC(=O)NC1=NN(C)c2ncnc3c2c1cn3C1O[C@H](CO)[C@@H](O)[C@H]1O (some centres undefined) | 12 | > 100 | 32 | – | 40 | 21 | – | – | – | – | – | –
8 | CN1N=C(N)c2cn([C@@H]3O[C@H](COP(=O)(O)O)[C@@H](O)[C@H]3O)c3ncnc1c23 [TRICIRIBINE PHOSPHATE] | – | 20 | > 1 | – | 10 | – | – | 40 | – | – | – | –
9 | CCC(=O)NC1=NN(C)c2ncnc3c2c1cn3C1O[C@H](CO)[C@@H](O)[C@H]1O (some centres undefined) | 40 | > 100 | > 100 | – | – | 100 | – | – | > 100 | – | – | –
10 | CC(C)C(=O)NC1=NN(C)c2ncnc3c2c1cn3C1O[C@H](CO)[C@@H](O)[C@H]1O (some centres undefined) | > 100 | > 100 | > 100 | – | > 100 | > 100 | – | – | – | – | – | –
11 | CN1N=C(NC(=O)c2ccccc2)c2cn(C3O[C@H](CO)[C@@H](O)[C@H]3O)c3ncnc1c23 (some centres undefined) | > 100 | > 100 | > 100 | – | > 100 | > 100 | – | – | – | – | – | –
12 | CCCCCCCC(=O)NC1=NN(C)c2ncnc3c2c1cn3C1O[C@H](CO)[C@@H](O)[C@H]1O (some centres undefined) | 12 | > 100 | 32 | – | 40 | 21 | – | – | – | – | – | –
13 | CCCC(=O)NC1=NN(C)c2ncnc3c2c1cn3C1O[C@H](CO)[C@@H](O)[C@H]1O (some centres undefined) | 10 | > 100 | > 100 | – | 100 | 100 | – | – | – | – | – | –
14 | CCCCCCC(=O)NC1=NN(C)c2ncnc3c2c1cn3C1O[C@H](CO)[C@@H](O)[C@H]1O (some centres undefined) | 11 | > 100 | 32 | – | 30 | 32 | – | – | – | 225 | 48 | 850
